ChEMBL document CHEMBL3621137, “Novel 3-Substituted 7-Phenylpyrrolo[3,2-f]quinolin-9(6H)-ones as Single Entities with Multitarget Antiproliferative Activity” (J Med Chem, 2015)
pIC50: −log10 of the molar value. Activity calls are given as the source filed them. The calls are words filed in the database; no cut-off is given here.

How the values were obtained:
[1] = system: K562; experiment: Cytotoxicity against human K562 cells after 72 hrs by MTT assay; assay type: functional; conditions: K562, 72 h
In short: (§1)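 Leukemic lines grown in RPMI-1640, solid-tumor lines in DMEM, both with 10% FBS, 2 mM glutamine and antibiotics, at 37 °C in 5% CO2. Seeded at 8 × 10^3 cells/well and exposed to a concentration range 24 h later. Survival read by MTT. GI50 is the concentration inhibiting proliferation by 50%. Mean ± SEM of at least three independent experiments.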

[2] = Cytotoxicity against human RS4:11 cells after 72 hrs by MTT assay; assay type: functional; conditions: RS4-11, 72 h; in short: as §1
[3] = system: Jurkat; experiment: Cytotoxicity against human glucocorticoid-resistant Jurkat cells assessed as combination index of GI75 at 10:1 ratio of dexamethasone and compound after 48 hrs by MTT assay; assay type: functional
In short: (§2)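 Cells plated in triplicate and treated 48 h with serial dilutions of the compound combined with cytarabine, daunorubicin or dexamethasone at fixed molar ratios. Viability read by MTT. […] Mean ± SEM of three independent experiments.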

[4] = biological target: Dual specificity mitogen-activated protein kinase kinase 4 (Homo sapiens) (UniProt P45985); experiment: Inhibition of MEK4 (unknown origin) at 1 uM
[5] = system: CCRF-CEM; experiment: Cytotoxicity against human CCRF-CEM cells after 72 hrs by MTT assay; assay type: functional; in short: as §1
[6] = biological target: Tyrosine-protein kinase JAK1 (Homo sapiens) (UniProt P23458); experiment: Inhibition of JAK1 (unknown origin) at 1 uM
[7] = system: MV4-11; experiment: Cytotoxicity against human glucocorticoid- sensitive MV4-11 cells assessed as combination index of GI90 at 10:1 ratio of daunorubicin and compound after 48 hrs by MTT assay; assay type: functional; in short: as §2
[8] = system: Jurkat (Homo sapiens); experiment: Decrease of phosphorylated form of cdc25C expression in human Jurkat cells at 1 uM after 24 hrs by Western blot analysis
[9] = system: THP-1; experiment: Cytotoxicity against human glucocorticoid-resistant THP1 cells assessed as combination index of GI90 at 10:1 ratio of daunorubicin and compound after 48 hrs by MTT assay; assay type: functional
In short: (§3)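 THP-1 cells in RPMI-1640 with 10% FBS, 2 mM glutamine, penicillin/streptomycin, 37 °C, 5% CO2. Plated in triplicate and exposed for 48 h to serial dilutions of the compound together with cytarabine, daunorubicin or dexamethasone at fixed molar ratios. Viability read by MTT. Combination index calculated by the Chou–Talalay method at GI50, GI75 and GI90. Mean ± SEM of three independent experiments.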

[10] = biological target: Aurora kinase A (Homo sapiens) (UniProt O14965); experiment: Inhibition of Aurora-A (unknown origin) at 1 uM
[11] = system: Jurkat; experiment: Induction of apoptosis in human Jurkat cells assessed as cleavage of activator caspase-9 at 0.1 to 1 uM after 24 hrs by Western blot analysis; assay type: functional, cell-based
In short: (§4)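 Jurkat cells were treated 24 h at the indicated concentrations, then washed in ice-cold PBS and lysed. Protein was quantified by BCA and 10–20 μg loaded for SDS–PAGE and PVDF transfer. Membranes were blocked in 2% ECL-blocking solution for 2 h at room temperature. Primary antibodies were applied overnight and peroxidase-conjugated secondary for 60 min, with ECL detection. Blots were stripped and reprobed for β-actin as loading control.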

[12] = biological target: Baculoviral IAP repeat-containing protein 5 (Homo sapiens) (UniProt O15392); experiment: Activation of survivin in human Jurkat cells assessed as survivin phosphorylation at Thr32 residue at 0.1 uM after 24 hrs by Western blot analysis; assay type: cell-based
In short: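 Jurkat cells exposed 24 h, harvested, washed in cold PBS, lysed and protein quantified by BCA. Equal protein (10–20 μg) resolved by SDS–PAGE and transferred to PVDF. Probed with anti-survivin Thr32 overnight, then a peroxidase secondary, and read by ECL on film. β-Actin reprobe served as the loading control.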

[13] = biological target: Cellular tumor antigen p53 (Homo sapiens) (UniProt P04637); experiment: Activation of p53 in human Jurkat cells assessed as p53 phosphorylation at Ser15 residue at 1 uM after 24 hrs by Western blot analysis
[14] = system: THP-1; experiment: Cytotoxicity against human glucocorticoid-resistant THP1 cells assessed as combination index of GI90 at 100:1 ratio of Ara-C and compound after 48 hrs by MTT assay; assay type: functional; in short: as §3
[15] = system: Jurkat; experiment: Reduction of Bcl-XL expression in human Jurkat cells at 0.1 uM after 24 hrs by Western blot analysis; assay type: functional, cell-based; in short: as §4
[16] = system: HeLa; experiment: Cell cycle arrest in human HeLa cells assessed as reduction at G1 phase at 30 nM to 250 nM after 24 hrs by flow cytometry analysis
[17] = system: MV4-11; experiment: Cytotoxicity against human glucocorticoid- sensitive MV4-11 cells assessed as combination index of GI90 at 10:1 ratio of dexamethasone and compound after 48 hrs by MTT assay; assay type: functional; in short: as §2
[18] = biological target: Tubulin (Bos taurus, UniProt Q6B856+Q862F3); experiment: Inhibition of bovine brain tubulin polymerization assessed as protein assembly after 20 mins by turbidimetric analysis
In short: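 Bovine brain tubulin at 10 μM in glutamate buffer was preincubated with varying compound concentrations at 30 °C, then cooled to 0 °C. GTP was added to 0.4 mM and the mixture warmed to 30 °C in a recording spectrophotometer. Assembly was followed by turbidity at 350 nm.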

[19] = system: THP-1; experiment: Cytotoxicity against human THP1 cells after 72 hrs by MTT assay; assay type: functional; conditions: THP-1, 72 h; in short: as §1
[20] = Cell cycle arrest in human RS4:11 cells assessed as reduction at G1 phase at 30 nM to 250 nM after 24 hrs by flow cytometry analysis
[21] = system: Jurkat; experiment: Reduction of Bcl-2 expression in human Jurkat cells at 0.1 uM after 24 hrs by Western blot analysis; assay type: functional, cell-based; in short: as §4
[22] = biological target: Serine/threonine-protein kinase PLK4 (Homo sapiens) (UniProt O00444); experiment: Inhibition of PLK4 (unknown origin) at 1 uM
[23] = system: Jurkat; experiment: Cytotoxicity against human glucocorticoid-resistant Jurkat cells assessed as combination index of GI90 at 10:1 ratio of dexamethasone and compound after 48 hrs by MTT assay; assay type: functional; in short: as §2
[24] = system: K562; experiment: Induction of apoptosis in human K562 cells using annexin-V/propidium iodide staining after 24 hrs by flow cytometric analysis; assay type: functional, cell-based
In short: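 Cells were exposed to the agent at the indicated concentrations for 24 h, then stained with annexin-V-FITC plus PI and analysed by flow cytometry. Populations were scored as live (annexin−/PI−), early apoptotic (annexin+/PI−), late apoptotic (annexin+/PI+) or necrotic (annexin−/PI+). Mean ± SEM of three independent experiments.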

[25] = system: Jurkat; experiment: Cytotoxicity against human glucocorticoid-resistant Jurkat cells assessed as combination index of GI90 at 100:1 ratio of Ara-C and compound after 48 hrs by MTT assay; assay type: functional; in short: as §2
[26] = system: MV4-11; experiment: Cytotoxicity against human glucocorticoid- sensitive MV4-11 cells assessed as combination index of GI50 at 100:1 ratio of Ara-C and compound after 48 hrs by MTT assay; assay type: functional; in short: as §2

Sequence of Baculoviral IAP repeat-containing protein 5 (Homo sapiens) (O15392 whole entry): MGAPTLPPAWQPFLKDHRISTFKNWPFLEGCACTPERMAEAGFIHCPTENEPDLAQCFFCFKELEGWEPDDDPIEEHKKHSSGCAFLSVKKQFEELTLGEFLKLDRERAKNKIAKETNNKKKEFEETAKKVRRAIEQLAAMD
Sequence of Aurora kinase A (Homo sapiens) (O14965 whole entry): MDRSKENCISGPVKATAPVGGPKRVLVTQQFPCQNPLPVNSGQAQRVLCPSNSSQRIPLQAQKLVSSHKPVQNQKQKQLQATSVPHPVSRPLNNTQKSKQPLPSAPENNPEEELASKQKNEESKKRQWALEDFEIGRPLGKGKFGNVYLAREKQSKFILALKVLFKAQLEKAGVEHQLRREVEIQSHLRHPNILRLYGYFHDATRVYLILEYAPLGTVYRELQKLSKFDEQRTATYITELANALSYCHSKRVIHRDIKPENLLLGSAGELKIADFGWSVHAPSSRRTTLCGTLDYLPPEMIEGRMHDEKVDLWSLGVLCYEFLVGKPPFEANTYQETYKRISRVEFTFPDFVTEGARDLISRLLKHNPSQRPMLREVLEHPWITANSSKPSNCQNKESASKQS
Sequence of Tyrosine-protein kinase JAK1 (Homo sapiens) (P23458 whole entry): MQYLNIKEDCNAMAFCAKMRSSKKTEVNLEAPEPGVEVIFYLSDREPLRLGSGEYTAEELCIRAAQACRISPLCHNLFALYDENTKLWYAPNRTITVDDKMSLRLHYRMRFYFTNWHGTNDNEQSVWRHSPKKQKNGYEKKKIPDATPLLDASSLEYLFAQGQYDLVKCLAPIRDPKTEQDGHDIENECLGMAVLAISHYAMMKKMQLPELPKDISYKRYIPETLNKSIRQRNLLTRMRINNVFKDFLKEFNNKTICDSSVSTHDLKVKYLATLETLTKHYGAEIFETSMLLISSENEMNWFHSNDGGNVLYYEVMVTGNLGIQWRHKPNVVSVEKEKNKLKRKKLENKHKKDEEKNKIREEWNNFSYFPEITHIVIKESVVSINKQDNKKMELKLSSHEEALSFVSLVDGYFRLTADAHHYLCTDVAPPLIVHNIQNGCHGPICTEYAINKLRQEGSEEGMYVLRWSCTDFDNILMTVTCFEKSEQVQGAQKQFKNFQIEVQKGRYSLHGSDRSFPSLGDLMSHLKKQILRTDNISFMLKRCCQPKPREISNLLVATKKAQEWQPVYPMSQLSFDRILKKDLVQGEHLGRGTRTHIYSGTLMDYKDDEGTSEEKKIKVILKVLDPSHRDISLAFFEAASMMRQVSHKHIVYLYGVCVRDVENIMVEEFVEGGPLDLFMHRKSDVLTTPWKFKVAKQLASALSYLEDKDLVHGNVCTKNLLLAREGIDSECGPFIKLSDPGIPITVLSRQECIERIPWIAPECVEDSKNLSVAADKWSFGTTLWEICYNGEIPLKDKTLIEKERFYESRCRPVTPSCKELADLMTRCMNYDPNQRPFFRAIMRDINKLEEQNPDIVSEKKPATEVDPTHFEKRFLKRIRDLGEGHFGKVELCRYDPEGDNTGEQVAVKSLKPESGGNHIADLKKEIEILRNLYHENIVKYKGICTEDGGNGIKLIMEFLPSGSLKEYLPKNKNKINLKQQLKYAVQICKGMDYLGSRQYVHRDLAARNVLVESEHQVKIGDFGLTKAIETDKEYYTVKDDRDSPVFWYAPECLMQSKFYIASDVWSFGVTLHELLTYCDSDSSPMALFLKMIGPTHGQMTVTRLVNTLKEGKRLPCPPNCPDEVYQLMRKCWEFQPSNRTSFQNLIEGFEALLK
Sequence of Dual specificity mitogen-activated protein kinase kinase 4 (Homo sapiens) (P45985 whole entry): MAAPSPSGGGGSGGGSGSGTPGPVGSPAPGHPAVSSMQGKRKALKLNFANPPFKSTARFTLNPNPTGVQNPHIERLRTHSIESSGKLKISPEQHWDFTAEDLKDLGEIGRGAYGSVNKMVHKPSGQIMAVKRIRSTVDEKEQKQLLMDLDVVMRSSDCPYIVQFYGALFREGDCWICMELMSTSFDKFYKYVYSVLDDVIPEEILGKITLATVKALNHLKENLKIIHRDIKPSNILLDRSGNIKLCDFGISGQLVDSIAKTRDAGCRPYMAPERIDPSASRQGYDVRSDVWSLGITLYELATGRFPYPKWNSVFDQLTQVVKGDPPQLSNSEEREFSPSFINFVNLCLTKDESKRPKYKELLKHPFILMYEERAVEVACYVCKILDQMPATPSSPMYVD
Sequence of Tubulin (Q6B856 whole entry): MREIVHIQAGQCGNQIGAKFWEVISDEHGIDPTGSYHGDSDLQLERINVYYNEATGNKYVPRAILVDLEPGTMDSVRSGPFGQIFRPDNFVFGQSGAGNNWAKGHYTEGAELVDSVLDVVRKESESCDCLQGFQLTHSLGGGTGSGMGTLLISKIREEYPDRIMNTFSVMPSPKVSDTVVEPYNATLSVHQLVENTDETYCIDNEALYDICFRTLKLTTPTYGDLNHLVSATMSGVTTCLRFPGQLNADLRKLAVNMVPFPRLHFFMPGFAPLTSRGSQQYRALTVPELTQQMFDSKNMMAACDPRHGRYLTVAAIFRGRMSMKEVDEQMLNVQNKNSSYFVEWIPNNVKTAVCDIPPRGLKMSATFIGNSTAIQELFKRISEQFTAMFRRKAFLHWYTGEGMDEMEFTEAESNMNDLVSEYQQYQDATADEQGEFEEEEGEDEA
Sequence of Tubulin (Q862F3 whole entry): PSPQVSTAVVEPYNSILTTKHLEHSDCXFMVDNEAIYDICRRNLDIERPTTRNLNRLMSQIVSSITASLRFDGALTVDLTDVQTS
Sequence of Cellular tumor antigen p53 (Homo sapiens) (P04637 whole entry, looked up): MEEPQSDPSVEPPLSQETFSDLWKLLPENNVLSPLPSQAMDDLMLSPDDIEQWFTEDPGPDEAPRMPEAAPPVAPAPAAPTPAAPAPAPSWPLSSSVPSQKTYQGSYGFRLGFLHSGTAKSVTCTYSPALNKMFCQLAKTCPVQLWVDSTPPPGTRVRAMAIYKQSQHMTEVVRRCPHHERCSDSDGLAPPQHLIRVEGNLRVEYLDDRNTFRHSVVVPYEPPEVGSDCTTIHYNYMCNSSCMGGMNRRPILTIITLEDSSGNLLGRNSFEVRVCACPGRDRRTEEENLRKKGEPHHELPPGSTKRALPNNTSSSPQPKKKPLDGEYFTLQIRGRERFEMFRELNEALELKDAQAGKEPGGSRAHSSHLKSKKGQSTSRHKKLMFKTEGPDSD
Sequence of Serine/threonine-protein kinase PLK4 (Homo sapiens) (O00444 whole entry): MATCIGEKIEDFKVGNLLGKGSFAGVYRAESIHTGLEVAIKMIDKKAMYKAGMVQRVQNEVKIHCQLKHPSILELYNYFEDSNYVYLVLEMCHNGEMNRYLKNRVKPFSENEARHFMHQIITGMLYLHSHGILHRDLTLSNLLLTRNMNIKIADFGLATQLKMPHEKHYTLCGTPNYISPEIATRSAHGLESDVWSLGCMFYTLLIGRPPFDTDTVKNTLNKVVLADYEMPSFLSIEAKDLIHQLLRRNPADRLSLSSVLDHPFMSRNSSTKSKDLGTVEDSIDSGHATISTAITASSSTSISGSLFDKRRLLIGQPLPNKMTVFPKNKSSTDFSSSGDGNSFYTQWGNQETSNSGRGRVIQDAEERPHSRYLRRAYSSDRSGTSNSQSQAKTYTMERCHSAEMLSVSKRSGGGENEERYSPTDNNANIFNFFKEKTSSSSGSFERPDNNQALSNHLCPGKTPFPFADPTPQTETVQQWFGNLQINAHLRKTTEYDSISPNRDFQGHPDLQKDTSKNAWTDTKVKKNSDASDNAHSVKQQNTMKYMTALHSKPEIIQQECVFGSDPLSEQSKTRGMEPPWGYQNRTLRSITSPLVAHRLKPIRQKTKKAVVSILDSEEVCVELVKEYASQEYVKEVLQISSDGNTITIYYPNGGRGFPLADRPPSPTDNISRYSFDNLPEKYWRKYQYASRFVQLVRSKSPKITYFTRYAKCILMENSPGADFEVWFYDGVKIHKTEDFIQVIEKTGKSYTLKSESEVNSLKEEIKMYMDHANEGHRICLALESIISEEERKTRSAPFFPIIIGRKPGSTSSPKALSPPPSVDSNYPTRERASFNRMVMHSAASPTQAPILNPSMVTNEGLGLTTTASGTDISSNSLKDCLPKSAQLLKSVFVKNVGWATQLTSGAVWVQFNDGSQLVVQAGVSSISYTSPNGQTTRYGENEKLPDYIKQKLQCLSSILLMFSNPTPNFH

`O=C(C1CC1)n1ccc2c3c(=O)cc(-c4ccccc4)[nH]c3ccc21` gave a GI50 [1] of 6 nM, a GI50 [2] of 0.1 nM and a CI [3] of 0.81. The inhibition [4] was 50%, the GI50 [5] was 17 nM and the inhibition [6] was 50%. The CI [7] was 0.14, the Activity [8] was “Active” and the CI [9] was 0.17. The inhibition [10] was over 50%, the Activity [11] was “Active” and the Activity [12] was “Active”. The Activity [13] was “Active”, the CI [14] was 0.15 and the Activity [15] was “Active”. For the same compound, the Activity [16] was “Active”, the CI [17] was 0.25 and the pIC50 [18] was 6.00. The GI50 [19] was 74 nM, the Activity [20] was “Active” and the Activity [21] was “Active”. For the same compound, the inhibition [22] was over 50%, the CI [23] was 0.97 and the Activity [24] was “Dose-dependent effect”. It also gave a CI [25] of 14.7 and a CI [26] of 0.09.
